Reference: ChEMBL document CHEMBL1151774, “Synthesis and biological evaluation of new N-linked 5-triazolylmethyl oxazolidinones” (Eur J Med Chem, 2008)
≈ marks a conversion by molar mass, not a printed value.

Experiments:
[1] = tested on: Streptococcus pneumoniae; assay: Antimicrobial activity against sStreptococcus pneumoniae after 16 to 18 hrs by agar dilution method; type: functional
[2] = tested on: Enterococcus faecalis; assay: Antimicrobial activity against Enterococcus faecalis after 16 to 18 hrs by agar dilution method; type: functional
[3] = tested on: Staphylococcus aureus; assay: Antimicrobial activity against Staphylococcus aureus ATCC 29213 after 16 to 18 hrs by agar dilution method; type: functional
[4] = tested on: Staphylococcus aureus; assay: Antimicrobial activity against methicillin-susceptible Staphylococcus aureus after 16 to 18 hrs by agar dilution method; type: functional
[5] = tested on: Staphylococcus aureus; assay: Antimicrobial activity against methicillin-resistant Staphylococcus aureus after 16 to 18 hrs by agar dilution method; type: functional
[6] = AUC (0 to infinity) in Sprague-Dawley rat at 10 mg/kg, po; type: ADME, organism-based, Plasma; design: time infinity, dose 10 mg/kg, route oral; details: Sprague-Dawley, plasma
Procedure, shortened: (§1)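 Single dose given orally (10 or 50 mg/kg) or intravenously (10 mg/kg). Serial 300 µL blood samples were taken from the retrobulbar vein. Plasma was quantified by LC-MS. Parameters came from mean plasma concentration by non-compartmental analysis. F is absolute oral bioavailability, assuming linear pharmacokinetics.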

[7] = Elimination half life in Sprague-Dawley rat at 10 mg/kg, po; type: ADME, organism-based; design: dose 10 mg/kg, route oral; details: in vivo, read-out: beta t1/2 (converted); procedure, shortened: as §1
[8] = AUC (0 to infinity) in Sprague-Dawley rat at 50 mg/kg, po; type: ADME, organism-based, Plasma; design: time infinity, dose 50 mg/kg, route oral; details: Sprague-Dawley, plasma; procedure, shortened: as §1
[9] = AUC (0 to infinity) in Sprague-Dawley rat at 10 mg/kg, iv; type: ADME, organism-based; design: time infinity, dose 10 mg/kg, route intravenous; details: plasma; procedure, shortened: as §1
[10] = Elimination half life in Sprague-Dawley rat at 50 mg/kg, po; type: ADME, organism-based; design: dose 50 mg/kg, route oral; details: in vivo, read-out: beta t1/2 (converted); procedure, shortened: as §1
[11] = tested on: Staphylococcus aureus; assay: Antimicrobial activity against methicillin-resistant Staphylococcus aureus 05-2 infected in iv dosed KunMing SPF mouse; type: functional
Procedure, shortened: (§2)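 Mice given a lethal systemic infection by intraperitoneal injection of the MLD inoculum of MRSA 05-2. Compound dosed orally or by i.v. injection in 0.9% NaCl immediately and 4 h post-infection. ED50 (dose curing 50% of infected mice) calculated by the Bliss method on day 7 post-infection, with 95% confidence ranges.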

[12] = Clearance in Sprague-Dawley rat at 10 mg/kg, po; type: ADME, organism-based; design: dose 10 mg/kg, route oral; details: in vivo; procedure, shortened: as §1
[13] = Cmax in Sprague-Dawley rat at 50 mg/kg, po; type: ADME, organism-based; design: dose 50 mg/kg, route oral; details: in vivo; procedure, shortened: as §1
[14] = Elimination half life in Sprague-Dawley rat at 10 mg/kg, iv; type: ADME, organism-based; design: dose 10 mg/kg, route intravenous; details: in vivo, read-out: beta t1/2 (converted); procedure, shortened: as §1
[15] = Clearance in Sprague-Dawley rat at 50 mg/kg, po; type: ADME, organism-based; design: dose 50 mg/kg, route oral; details: in vivo; procedure, shortened: as §1
[16] = Tmax in Sprague-Dawley rat at 50 mg/kg, po; type: ADME, organism-based; design: dose 50 mg/kg, route oral; details: in vivo; procedure, shortened: as §1
[17] = Tmax in Sprague-Dawley rat at 10 mg/kg, po; type: ADME, organism-based; design: dose 10 mg/kg, route oral; details: in vivo; procedure, shortened: as §1
[18] = tested on: Staphylococcus aureus; assay: Antimicrobial activity against methicillin-resistant Staphylococcus aureus 05-2 infected in po dosed KunMing SPF mouse; type: functional; procedure, shortened: as §2
[19] = Oral bioavailability in Sprague-Dawley rat at 10 mg/kg; type: ADME, organism-based; details: in vivo; procedure, shortened: as §1
[20] = Cmax in Sprague-Dawley rat at 10 mg/kg, po; type: ADME, organism-based; design: dose 10 mg/kg, route oral; details: in vivo; procedure, shortened: as §1
[21] = Clearance in Sprague-Dawley rat at 10 mg/kg, iv; type: ADME, organism-based; design: dose 10 mg/kg, route intravenous; details: in vivo; procedure, shortened: as §1

Structure (SMILES) | MIC [1] [µg/mL] | MIC [2] [µg/mL] | MIC [3] [µg/mL] | MIC [4] [µg/mL] | MIC [5] [µg/mL] | also measured
O=Cc1cccc(CN2CCN(c3ccc(N4C[C@H](Cn5ccnn5)OC4=O)cc3F)CC2)c1 | 1 (≈ 2.15 µM) | 1 (≈ 2.15 µM) | 0.25 (≈ 0.538 µM) | 0.5 (≈ 1.08 µM) | 0.125 (≈ 0.269 µM) | 
O=C1O[C@@H](Cn2ccnn2)CN1c1ccc(N2CCN(Cc3ccncc3)CC2)c(F)c1 | 1 (≈ 2.29 µM) | 2 (≈ 4.57 µM) | 0.5 (≈ 1.14 µM) | 0.5 (≈ 1.14 µM) | 1 (≈ 2.29 µM) | 
O=C1O[C@@H](Cn2ccnn2)CN1c1ccc(N2CCN(Cc3ccccc3[N+](=O)[O-])CC2)c(F)c1 | 1 (≈ 2.08 µM) | > 2 | 0.125 (≈ 0.26 µM) | 0.125 (≈ 0.26 µM) | 1 (≈ 2.08 µM) | 
Nc1ccccc1CN1CCN(c2ccc(N3C[C@H](Cn4ccnn4)OC3=O)cc2F)CC1 | 0.5 (≈ 1.11 µM) | 1 (≈ 2.21 µM) | 0.125 (≈ 0.277 µM) | 0.125 (≈ 0.277 µM) | 0.5 (≈ 1.11 µM) | 
O=C1O[C@@H](Cn2ccnn2)CN1c1ccc(N2CCN(Cc3cccc([N+](=O)[O-])c3)CC2)c(F)c1 | 0.5 (≈ 1.04 µM) | 0.5 (≈ 1.04 µM) | 0.03 (≈ 0.0623 µM) | 0.06 (≈ 0.125 µM) | 0.5 (≈ 1.04 µM) | AUC(0-inf) [6]: 16100 ng·h/mL; half-life [7]: 2.36 h; AUC(0-inf) [8]: 74500 ng·h/mL; AUC(0-inf) [9]: 26200 ng·h/mL; half-life [10]: 5.34 h; ED50 [11]: 11.2 mg/kg; CL/F [12]: 11.7 mL/min/kg; Cmax [13]: 10800 ng/mL; half-life [14]: 2.95 h; CL/F [15]: 11.3 mL/min/kg; Tmax [16]: 2.3 h; Tmax [17]: 1.4 h; ED50 [18]: 7.87 mg/kg; bioavailability [19]: 61.5%; Cmax [20]: 3240 ng/mL; clearance [21]: 6.98 mL/min/kg
Nc1ccc(CN2CCN(c3ccc(N4C[C@H](Cn5ccnn5)OC4=O)cc3F)CC2)cc1 | 0.5 (≈ 1.11 µM) | 0.25 (≈ 0.554 µM) | 0.125 (≈ 0.277 µM) | 0.06 (≈ 0.133 µM) | 0.5 (≈ 1.11 µM) | AUC(0-inf) [6]: 3100 ng·h/mL; half-life [7]: 3.4 h; AUC(0-inf) [8]: 18100 ng·h/mL; AUC(0-inf) [9]: 7080 ng·h/mL; half-life [10]: 4.67 h; ED50 [11]: 6.73 mg/kg; CL/F [12]: 54.4 mL/min/kg; Cmax [13]: 2320 ng/mL; half-life [14]: 3.52 h; CL/F [15]: 49 mL/min/kg; Tmax [16]: 1 h; Tmax [17]: 0.75 h; ED50 [18]: 14.5 mg/kg; bioavailability [19]: 43.8%; Cmax [20]: 1200 ng/mL; clearance [21]: 23.9 mL/min/kg
O=C1O[C@@H](Cn2ccnn2)CN1c1ccc(N2CCN(Cc3ccccn3)CC2)c(F)c1 | 0.5 (≈ 1.14 µM) | 0.5 (≈ 1.14 µM) | 0.125 (≈ 0.286 µM) | 0.125 (≈ 0.286 µM) | 0.5 (≈ 1.14 µM) | 
O=C1O[C@@H](Cn2ccnn2)CN1c1ccc(N2CCN(Cc3ccc([N+](=O)[O-])cc3)CC2)c(F)c1 | 4 (≈ 8.31 µM) | 8 (≈ 16.6 µM) | 0.5 (≈ 1.04 µM) | 0.5 (≈ 1.04 µM) | > 8 | 
O=C1O[C@@H](Cn2ccnn2)CN1c1ccc(N2CCN(Cc3ccc(Br)s3)CC2)c(F)c1 | 0.5 (≈ 0.959 µM) | 1 (≈ 1.92 µM) | 0.06 (≈ 0.115 µM) | 0.06 (≈ 0.115 µM) | 0.5 (≈ 0.959 µM) | 
Cc1ccc(CN2CCN(c3ccc(N4C[C@H](Cn5ccnn5)OC4=O)cc3F)CC2)s1 | 2 (≈ 4.38 µM) | 4 (≈ 8.76 µM) | 0.125 (≈ 0.274 µM) | 0.06 (≈ 0.131 µM) | 4 (≈ 8.76 µM) | 
O=C1O[C@@H](Cn2ccnn2)CN1c1ccc(N2CCN(Cc3ccc(Cl)o3)CC2)c(F)c1 | 1 (≈ 2.17 µM) | 2 (≈ 4.34 µM) | 0.125 (≈ 0.271 µM) | 0.125 (≈ 0.271 µM) | 1 (≈ 2.17 µM) | 
